Legend:
[1] = Antiproliferative activity against human Caco2 cells assessed as cell viability after 24 hrs by MTT assay; format: functional, cell-based; conditions: Caco-2, 24 h
Summary of the method: (§1)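 CaCo-2 kept in RPMI with 10% fetal calf serum and antibiotics at 37 °C, 5% CO2. Cells were seeded at 10^3 per well overnight, then treated 24 h at 0, 5, 10, 50 and 100, diluted from a stock containing 1% DMSO. Viability came from WST-1 read at 450 nm, blank-subtracted and normalised to untreated cells.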

[2] = tested on: A549; assay: Antiproliferative activity against human A549 cells assessed as cell viability after 24 hrs by MTT assay; format: functional, cell-based; conditions: A549, 24 h
Summary of the method: (§2)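 Monolayers in DMEM (A549) or RPMI (MCF-7) with 10% fetal calf serum, penicillin and streptomycin at 37 °C and 5% CO2. Seeded overnight at 10^3 cells/well, then dosed at 0–100 from a serum-free stock in 1% DMSO diluted in complete medium. After 24 h, viability was read by WST-1 premix at 450 nm and blank-corrected against untreated cells. IC50 given as mean with standard error.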

[3] = tested on: MCF7; assay: Antiproliferative activity against human MCF7 cells assessed as cell viability after 24 hrs by MTT assay; format: functional, cell-based; conditions: MCF7, 24 h; summary of the method: as §2
[4] = tested on: HepG2; assay: Antiproliferative activity against human HepG2 cells assessed as cell viability after 24 hrs by MTT assay; format: functional, cell-based; conditions: HepG2, 24 h
Summary of the method: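 HepG2 grown as monolayer in DMEM plus 10% fetal calf serum and penicillin/streptomycin at 37 °C, 5% CO2. Plated overnight at 10^3 cells/well and exposed 24 h to five levels (0–100) diluted in complete medium from a 1% DMSO stock. WST-1 absorbance at 450 nm gave blank-corrected % viability versus untreated control, from which IC50 was derived.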

[5] = tested on: HepG2; assay: Induction of apoptosis in human HepG2 cells at 10 uM by annexin V-FITC/ethidium homodimer III staining-based flow cytometry relative to control; format: functional
Summary of the method: (§3)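 Treated cells at 2–3×10^5/mL were resuspended in 1X binding buffer and stained with FITC-Annexin V (apoptosis) plus Ethidium Homodimer III (necrosis) for 15 min at room temperature in the dark. Buffer was added and FACS was read within 1 h. Percent induction is the compound's apoptotic or necrotic fraction minus that of untreated negative control.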

[6] = tested on: HEK293; assay: Cytotoxicity against HEK293 cells assessed as cell viability after 24 hrs by MTT assay; format: cell-based; conditions: Homo sapiens, HEK293, 24 h
Summary of the method: (§4)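 Human embryonic kidney 293 cells, as normal-cell counterpart, treated at four levels (10, 100, 200, 300). Percentage of viable cells reported with SE at each level, and IC50 estimated.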

[7] = Cytotoxicity against HEK293 cells assessed as cell viability at 10 uM after 24 hrs by MTT assay; format: cell-based; conditions: human, read-out: Activity; summary of the method: as §4
[8] = Cytotoxicity against HEK293 cells assessed as cell viability at 300 uM after 24 hrs by MTT assay; format: cell-based; conditions: human, read-out: Activity; summary of the method: as §4
[9] = Cytotoxicity against HEK293 cells assessed as cell viability at 100 uM after 24 hrs by MTT assay; format: cell-based; conditions: human, read-out: Activity; summary of the method: as §4
[10] = Cytotoxicity against HEK293 cells assessed as cell viability at 200 uM after 24 hrs by MTT assay; format: cell-based; conditions: human, read-out: Activity; summary of the method: as §4
[11] = tested on: HepG2; assay: Induction of necrosis in human HepG2 cells at 10 uM by annexin V-FITC/ethidium homodimer III staining-based flow cytometry relative to control; format: functional; summary of the method: as §3
[12] = tested on: MCF7; assay: Induction of necrosis in human MCF7 cells at 10 uM by annexin V-FITC/ethidium homodimer III staining-based flow cytometry relative to control; format: functional; summary of the method: as §3
[13] = tested on: MCF7; assay: Induction of apoptosis in human MCF7 cells at 10 uM by annexin V-FITC/ethidium homodimer III staining-based flow cytometry relative to control; format: functional; summary of the method: as §3
[14] = tested on: Caco-2; assay: Induction of necrosis in human Caco2 cells at 10 uM by annexin V-FITC/ethidium homodimer III staining-based flow cytometry relative to control; format: functional; summary of the method: as §3
[15] = Antiproliferative activity against human Caco2 cells assessed as cell viability at 10 uM after 24 hrs by MTT assay; format: functional; conditions: Caco-2, 24 h, read-out: Activity; summary of the method: as §1
[16] = tested on: Caco-2; assay: Induction of apoptosis in human Caco2 cells at 10 uM by annexin V-FITC/ethidium homodimer III staining-based flow cytometry relative to control; format: functional; summary of the method: as §3
[17] = tested on: MCF7; assay: Induction of apoptosis in human MCF7 cells assessed as increase in caspase 3 activation at IC50 using Ac-Asp-Glu-Val-Asp-pNA as substrate after 24 hrs by colorimetric assay relative to control; format: functional
Summary of the method: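 MCF-7 cells were grown in RPMI with 10% fetal calf serum, penicillin and streptomycin at 37 °C under 5% CO2, then seeded at 5 × 10^5 cells/well and treated for 24 h. After the medium was removed, cells were lysed with lysis buffer and shaken for 10 min. Lysate was added to caspase-3 reaction buffer containing diluted substrate. The increase in A405 was read over 30 min and expressed relative to untreated controls.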

[18] = tested on: A549; assay: Induction of apoptosis in human A549 cells at 10 uM by annexin V-FITC/ethidium homodimer III staining-based flow cytometry relative to control; format: functional; summary of the method: as §3
[19] = tested on: A549; assay: Induction of necrosis in human A549 cells at 10 uM by annexin V-FITC/ethidium homodimer III staining-based flow cytometry relative to control; format: functional; summary of the method: as §3

SMILES | IC50 [1] | IC50 [2] | IC50 [3] | IC50 [4] | Activity [5] | IC50 [6] | viability at 24 h, 10 µM [7] | viability at 24 h, 300 µM [8] | viability at 24 h, 100 µM [9] | viability at 24 h, 200 µM [10] | Activity [11] | Activity [12] | Activity [13] | Activity [14] | viability at 10 µM [15] | Activity [16] | fold change (FC) [17] | Activity [18] | Activity [19]
COc1ccc(C2=NN(c3ccc(-c4ccccc4)nn3)C(c3ccc(OC)cc3)C2)cc1 (stereo not drawn) | > 100 µM | > 100 µM | 100 µM | > 100 µM |  |  |  |  |  |  |  |  |  |  |  |  |  |  | 
COc1ccc(C2CC(c3ccccc3)=NN2c2ccc(-c3ccccc3)nn2)cc1 (stereo not drawn) | > 100 µM | 91.7 µM | 100 µM | > 100 µM |  |  |  |  |  |  |  |  |  |  |  |  |  |  | 
Clc1ccc(C2=NN(c3ccc(-c4ccccc4)nn3)C(c3ccccc3)C2)cc1 (stereo not drawn) | 100 µM | 96.7 µM | 10 µM | 8.75 µM | 22.7% | > 300 µM | 84% | 71.6% | 81.6% | 78.1% | 23.45% |  |  |  |  |  |  |  | 
COc1cc(C2CC(c3ccc(Cl)cc3)=NN2c2ccc(-c3ccccc3)nn2)cc(OC)c1OC (stereo not drawn) | > 100 µM | 83.3 µM | 100 µM | > 100 µM |  |  |  |  |  |  |  |  |  |  |  |  |  |  | 
Clc1ccc(C2CC(c3ccccc3)=NN2c2ccc(-c3ccccc3)nn2)cc1 (stereo not drawn) | 100 µM | 100 µM | 100 µM | 6.31 µM | 44.4% | > 300 µM | 96.6% | 74% | 91.2% | 88.3% | 4.4% |  |  |  |  |  |  |  | 
COc1ccc(C2=NN(c3ccc(-c4ccccc4)nn3)C(c3ccc(F)cc3)C2)cc1 (stereo not drawn) | 18.1 µM | > 100 µM | 20 µM | 9.16 µM |  |  |  |  |  |  |  |  |  |  |  |  |  |  | 
COc1ccc(C2=NN(c3ccc(-c4ccccc4)nn3)C(c3cc(OC)c(OC)c(OC)c3)C2)cc1 (stereo not drawn) | > 100 µM | > 100 µM | 100 µM | > 100 µM |  |  |  |  |  |  |  |  |  |  |  |  |  |  | 
COc1ccc(C2=NN(c3ccc(-c4ccccc4)nn3)C(c3ccc(OC)cc3OC)C2)cc1 (stereo not drawn) | > 100 µM | 100 µM | 100 µM | > 100 µM |  |  |  |  |  |  |  |  |  |  |  |  |  |  | 
COc1ccc(C2=NN(c3ccc(-c4ccccc4)nn3)C(c3ccccc3)C2)cc1 (stereo not drawn) | > 100 µM | 75.9 µM | > 100 µM | > 100 µM |  |  |  |  |  |  |  |  |  |  |  |  |  |  | 
Clc1ccc(C2=NN(c3ccc(-c4ccccc4)nn3)C(c3ccc(Cl)cc3)C2)cc1 (stereo not drawn) | > 100 µM | > 100 µM | 8.8 µM | 10 µM |  | > 300 µM | 85.6% | 76.4% | 81.7% | 79.8% |  | 0.1% | 39% |  |  |  |  |  | 
COc1ccc(C2CC(c3ccc(Cl)cc3)=NN2c2ccc(-c3ccccc3)nn2)c(OC)c1 (stereo not drawn) | > 100 µM | > 100 µM | > 100 µM | > 100 µM |  |  |  |  |  |  |  |  |  |  |  |  |  |  | 
COc1ccc(C2CC(c3ccc(Cl)cc3)=NN2c2ccc(-c3ccccc3)nn2)cc1 (stereo not drawn) | > 100 µM | 100 µM | 100 µM | > 100 µM |  |  |  |  |  |  |  |  |  |  |  |  |  |  | 
COc1ccc(C2=NN(c3ccc(-c4ccccc4)nn3)C(c3ccc(C(F)(F)F)cc3)C2)cc1 (stereo not drawn) | 65 µM | > 100 µM | 46.8 µM | > 100 µM |  |  |  |  |  |  |  |  |  |  |  |  |  |  | 
FC(F)(F)c1ccc(C2CC(c3ccc(Cl)cc3)=NN2c2ccc(-c3ccccc3)nn2)cc1 (stereo not drawn) | 10 µM | > 100 µM | 1.67 µM | 8.33 µM | 24.8% | > 300 µM | 92.7% | 79.1% | 87.7% | 84.6% | 4.97% | 1.26% | 27.2% | 1.87% | 50% | 13.4% | 5 |  | 
Fc1ccc(C2CC(c3ccccc3)=NN2c2ccc(-c3ccccc3)nn2)cc1 (stereo not drawn) | 10 µM | 89.2 µM | 100 µM | 8.42 µM | 30.5% | > 300 µM | 93.7% | 78.6% | 91.9% | 86.3% | 8.84% |  |  |  | 50% |  |  |  | 
COc1cc(C2CC(c3ccccc3)=NN2c2ccc(-c3ccccc3)nn2)cc(OC)c1OC (stereo not drawn) | > 100 µM | 83.8 µM | 70 µM | 100 µM |  |  |  |  |  |  |  |  |  |  |  |  |  |  | 
Fc1ccc(C2CC(c3ccc(Cl)cc3)=NN2c2ccc(-c3ccccc3)nn2)cc1 (stereo not drawn) | > 100 µM | > 100 µM | 3.75 µM | 10 µM |  | > 300 µM | 85.9% | 68.8% | 82.3% | 75.8% |  | 1.98% | 32.1% |  |  |  |  |  | 
c1ccc(C2=NN(c3ccc(-c4ccccc4)nn3)C(c3ccccc3)C2)cc1 (stereo not drawn) | 40.9 µM | > 100 µM | 23.8 µM | 10 µM |  |  |  |  |  |  |  |  |  |  |  |  |  |  | 
COc1cccc2c1C(=O)c1c(O)c3c(c(O)c1C2=O)C[C@@](O)(C(=O)CO)C[C@@H]3O[C@H]1C[C@H](N)[C@H](O)[C@H](C)O1 [DOXORUBICIN] | 3 µM |  |  |  |  |  |  |  |  |  |  |  |  |  |  |  |  |  | 
COc1ccc(C2=NN(c3ccc(-c4ccccc4)nn3)C(c3ccc(Cl)cc3)C2)cc1 (stereo not drawn) | > 100 µM | 100 µM | 58 µM | > 100 µM |  |  |  |  |  |  |  |  |  |  |  |  |  |  | 
COc1ccc(C2CC(c3ccccc3)=NN2c2ccc(-c3ccccc3)nn2)c(OC)c1 (stereo not drawn) | > 100 µM | 9.56 µM | > 100 µM | 100 µM |  | > 300 µM | 85.2% | 74.2% | 82.9% | 81.1% |  |  |  |  |  |  |  | 27% | 1.04%
FC(F)(F)c1ccc(C2CC(c3ccccc3)=NN2c2ccc(-c3ccccc3)nn2)cc1 (stereo not drawn) | 50 µM | 9.16 µM | 100 µM | 10 µM |  | > 300 µM | 89.8% | 70.8% | 86.2% | 82.3% |  |  |  |  |  |  |  | 46.6% | 11.11%

Source: ChEMBL document CHEMBL3769399, “Synthesis and cytotoxic activities of some pyrazoline derivatives bearing phenyl pyridazine core as new apoptosis inducers” (Eur J Med Chem, 2016)
